The source of these data is ChEMBL document CHEMBL4765395, “Design, diversity-oriented synthesis and biological evaluation of novel heterocycle derivatives as non-nucleoside HBV capsid protein inhibitors” (Eur J Med Chem, 2020).

Data set [1] deals with HepG2 2.2.15. Description: Cytotoxicity against human HepG2.2.15 cells assessed as reduction in cell viability at 50 uM incubated for 4 days prior to compound washout followed by compound addition and measured after 4 days by CCK8 assay relative to control. Conditions: hepg2 2.2.15, 192 h, time 8 day. The format is cell-based. In general terms: Formazan colour is commonly taken as a measure of viable cells.

Data set [2] has as its system Hepatitis B virus. In words: Antiviral activity against HBV infected in human HepG2.2.15 cells assessed as reduction in intracellular viral DNA level at 50 uM incubated for 4 days prior to compound washout followed by compound addition and measured after 4 days by fluorogenic probe based RT-qPCR analysis relative to control. The format is functional. The following applies: time 8.0 day. Background: In qPCR the cycle at which signal appears reflects the starting amount.

Data set [3] relates to HepG2 2.2.15. Description: Cytotoxicity against human HepG2.2.15 cells assessed as reduction in cell viability at 20 uM incubated for 4 days prior to compound washout followed by compound addition and measured after 4 days by CCK8 assay relative to control. The format is cell-based. Conditions: hepg2 2.2.15, 192 h, time 8 day.
Data set [4] relates to Hepatitis B virus. Description: Antiviral activity against HBV infected in human HepG2.2.15 cells assessed as reduction in intracellular viral DNA level at 20 uM incubated for 4 days prior to compound washout followed by compound addition and measured after 4 days by fluorogenic probe based RT-qPCR analysis relative to control. The format is functional. The following applies: for inhibition: time 8.0 day; for inhibition at 20 µM: HepG2.2.15, 192 h, time 8 day.

Data set [5] relates to Hepatitis B virus. Description: Antiviral activity against HBV infected in human HepG2.2.15 cells assessed as […] at 100 uM incubated for 4 days prior to compound washout followed by compound addition and measured after 4 days by fluorogenic probe based RT-qPCR analysis relative to control. The following applies: for inhibition: time 8.0 day; for inhibition at 100 µM: HepG2.2.15, 192 h, time 8 day. The format is functional.

The test system of data set [6] is HepG2 2.2.15. In words: Cytotoxicity against human HepG2.2.15 cells assessed as reduction in cell viability at 100 uM incubated for 4 days prior to compound washout followed by compound addition and measured after 4 days by CCK8 assay relative to control. The format is cell-based. The following applies: hepg2 2.2.15, 192 h, time 8 day. In outline: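 Three wells of 4000 HepG2.2.15 cells per well received a single 100 µM concentration for 8 days, with medium replaced on day 4. CCK-8 (10%) was added 0.5 h before the end, and OD was read at 450 and 630 nm. Percent cell death was calculated against untreated cells.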

Data set [7] in a line: Selectivity index, ratio of CC50 for human HepG2.2.15 cells to IC50 for antiviral activity against HBV infected in human HepG2.2.15 cells assessed as reduction in HBsAg secretion. The format is toxicity, cell-based. The following applies: read-out: Ratio CC50/IC50.
The nature of data set [8]: Selectivity index, ratio of CC50 for human HepG2.2.15 cells to IC50 for antiviral activity against HBV infected in human HepG2.2.15 cells assessed as reduction in intracellular viral DNA level. The format is toxicity, cell-based. Conditions: read-out: Ratio CC50/IC50.
Data set [9] can be described thus: Selectivity index, ratio of CC50 for human HepG2.2.15 cells to IC50 for antiviral activity against HBV infected in human HepG2.2.15 cells assessed as reduction in HBeAg secretion. The format is toxicity, cell-based. The following applies: read-out: Ratio CC50/IC50.
A short description of data set [10]: Cytotoxicity against human HepG2.2.15 cells assessed as reduction in cell viability incubated for 4 days prior to compound washout followed by compound addition and measured after 4 days by CCK8 assay. The format is cell-based, HepG2 2.2.15. The following applies: time 8 day. In outline: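 Cytotoxicity in HepG2.2.15 cells was measured with five doses (100, 20, 4, 0.8, 0.16 µM) over 8 days, with medium changed on day 4. CCK-8 (10%) was added 0.5 h before the end, OD was read at 450/630 nm, and CC50 is the concentration killing 50% of cells against untreated controls.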

The test system of data set [11] is Hepatitis B virus. Description: Antiviral activity against HBV infected in human HepG2.2.15 cells assessed as […] incubated for 4 days prior to compound washout followed by compound addition and measured after 4 days by fluorogenic probe based RT-qPCR analysis. The format is functional, organism-based.
The test system of data set [12] is Hepatitis B virus. Description: Antiviral activity against HBV infected in human HepG2.2.15 cells assessed as reduction in HBeAg secretion incubated for 4 days prior to compound washout followed by compound addition and measured after 4 days by ELISA. The format is functional, organism-based. In outline:
(§1)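 Five doses (100, 20, 4, 0.8, 0.16 µM) were added in triplicate to HepG2.2.15 cultures for 8 days, with fresh medium on day 4 and untreated controls. Day-8 supernatants were assayed for HBsAg and HBeAg by ELISA kit with absorbance read-out. IC50 is the concentration giving 50% inhibition of antigen secretion.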

Data set [13] relates to Hepatitis B virus. In words: Antiviral activity against HBV infected in human HepG2.2.15 cells assessed as reduction in HBsAg secretion incubated for 4 days prior to compound washout followed by compound addition and measured after 4 days by ELISA. The format is functional, organism-based. A digest of the protocol:
as §1
A general note: In an ELISA, binding on a coated surface is turned into a signal by an enzyme label.

Activity calls are given as the source filed them. No cut-off for these calls is given here.

With `COC(=O)c1nc(-c2ccccc2OC)cnc1NC(=O)c1ccccc1`, in the data set on HepG2 2.2.15 [1], the Activity is given as 5.7%. Further, the inhibition – broadly, how much of the control response was suppressed – with Hepatitis B virus [2] is “inactive”.
`CC(C)Cc1nc(NS(=O)(=O)c2ccc(F)cc2)sc1C(=O)NCc1ccc(F)cc1`: the Activity in the data set with HepG2 2.2.15 [3] amounted to 17.5%. In the data set with Hepatitis B virus [4], the inhibition entry is “inactive”.
For the compound `CCOC(=O)c1cn(-c2cccc(F)c2)nc1NC`, the inhibition entry with Hepatitis B virus [5] was “inactive”. Further, in the data set with HepG2 2.2.15 [6], the Activity came to 5.7%.
For `CCOC(=O)c1cn(-c2nccs2)nc1NCc1ccccc1`, in that order: “inactive” and 30.4%.
For the compound `O=C(NCc1ccc(F)cc1Cl)c1cn(-c2nccs2)nc1NCc1ccccc1`, in the data set on Hepatitis B virus [5], the inhibition at 100 µM turned out to be 41.6%. The Activity with HepG2 2.2.15 [6] is 29.2%.
`CC(C)Cc1nc(-c2ccsc2)sc1C(=O)NCc1ccc(F)cc1`: the Activity in the data set with HepG2 2.2.15 [3] is 6.7%. The inhibition result in the data set with Hepatitis B virus [4] is “inactive”.
For `Cc1ccc(-c2nc(CC(C)C)c(C(=O)NCc3ccc(F)cc3)s2)s1`, in that order: “Non-Toxic” and “inactive”.
In the case of `CC(C)Cc1nc(-c2ccccc2)ncc1C(=O)NCc1ccccc1`, the Activity result in the data set with HepG2 2.2.15 [1] is “Non-Toxic”. The inhibition result in the data set on Hepatitis B virus [2] is “inactive”.
For the compound `CC(C)Cc1nc(NC(=O)c2ccc(F)cc2)sc1C(=O)NCc1ccc(F)cc1`, the Activity in the data set on HepG2 2.2.15 [3] was 20.7%. The inhibition at 20 µM with Hepatitis B virus [4] was determined as 29.2%.
As for `CCNc1nn(-c2cccc(F)c2)cc1C(=O)OCC`, the inhibition at 100 µM in the data set with Hepatitis B virus [5] was found to be 39.9%. Also, in the data set on HepG2 2.2.15 [6], the Activity is given as 10.9%.
Regarding `CC(C)Cc1sc(-c2nccs2)nc1C(=O)NCc1ccc(F)cc1F`, the values for the selectivity ratio in data set [7], in [8] and in data set [9] were 2.2, 16.8 and 1.5, respectively. Also, the CC50 (usually the concentration that lowers cell viability or growth by half) at 192 h in data set [10] worked out at 45.4 µM. Moreover, the IC50 (usually the midpoint of a concentration-inhibition curve) in the data set with Hepatitis B virus [11] came to 2.7 µM; with Hepatitis B virus [12], 30.1 µM; in the data set with Hepatitis B virus [13], 21 µM. The inhibition at 100 µM in the data set with Hepatitis B virus [5] worked out at 83.8%. In the data set with HepG2 2.2.15 [6], the Activity was 24.9%.
With `O=C(NC1CC1)c1cn(-c2cccc(F)c2)nc1NCc1ccccc1`, in the data set on Hepatitis B virus [5], the inhibition at 100 µM stood at 38.8%. For the same compound, the Activity in the data set on HepG2 2.2.15 [6] is reported as 40.8%.
As for `CC(C)Cc1nc(NC(=O)c2cccs2)sc1C(=O)NCc1ccc(F)cc1`, the Activity in the data set on HepG2 2.2.15 [3] was determined as 15.2%. Moreover, the inhibition result in the data set with Hepatitis B virus [4] is “inactive”.
With `CC(C)Cc1nc(-c2cc3ccccc3s2)sc1C(=O)NCc1ccc(F)cc1`, the Activity entry in the data set on HepG2 2.2.15 [3] is “Non-Toxic”. In the data set on Hepatitis B virus [4], the inhibition at 20 µM was found to be 21.1%.
